The record followed here is ChEMBL document CHEMBL1133865, “Flavonoids: structural requirements for antiproliferative activity on breast cancer cells” (Bioorg Med Chem Lett, 2001).

A value given as a limit tells only on which side of the number the result lay.

The subject of one experiment is MCF7. The experiment in a line: The compound was tested for antiproliferative activity against MCF-7 human breast cancer cells. The class given is functional, cell-based. The method, boiled down:
(§1)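 MCF-7 human breast cancer cells, MTT assay. Growth inhibition expressed as % of control absorbance after 6 days incubation. IC50 read graphically as the concentration giving a 50% decrease in cell growth. Mean of three experiments; deviations within ±5%.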
On to `COc1ccc(C(=O)/C=C/c2ccccc2)c(O)c1`, for which the IC50 (in general, the concentration that gives 50% inhibition) was found to be 26.8 µM.

The compound `O=C(/C=C/c1ccccc1)c1ccccc1O` [2'-HYDROXYCHALCONE] showed a concentration for half-maximal inhibition (IC50) of 28.4 µM.

In the case of `COc1ccc(O)c(C(=O)/C=C/c2ccccc2)c1`, the IC50 was 29.2 µM.

The compound `COc1cc(O)c(C(=O)/C=C/c2ccccc2)c(OC)c1` [FLAVOKAWAIN B] showed a 50% inhibitory concentration (IC50) of 20 µM.

`COc1cccc2c1C(=O)CC(c1ccccc1)O2` (stereo not drawn) gave an IC50 of 35.7 µM.

In the case of `O=c1cc(-c2ccccc2)oc2c(O)c(O)ccc12` [7,8-DIHYDROXYFLAVONE], the IC50 worked out at 27.5 µM. This IC50 and that of the compound before are within 1.5-fold of each other.

Compound `O=C(/C=C/c1ccccc1)c1ccc(O)c(O)c1O` displayed an IC50 of 22.2 µM.

In turn, `COc1ccc2c(c1)OC(c1ccccc1)CC2=O` (stereo not drawn) returned an IC50 of 35.7 µM.

In turn, `COc1cc(O)c(C(=O)/C=C/c2ccccc2)c(O)c1` gave an IC50 of over 60 µM.

On to `COc1cccc(O)c1C(=O)/C=C/c1ccccc1`, for which the IC50 was determined as 18.3 µM. In other words, the double-digit micromolar range.

The compound `O=C(/C=C/c1ccccc1)c1ccc(O)cc1O` [2',4'-DIHYDROXYCHALCONE] displayed an IC50 of 16.3 µM.

Regarding `COc1cc(OC)c2c(c1)OC(c1ccccc1)CC2=O` (stereo not drawn) [DIMETHYLPINOCEMBRIN], the IC50 worked out at 36 µM. This IC50 is about 2.2-fold higher than that of the compound before.

Another experiment relates to MCF7. The experiment in a line: The compound was tested for antiproliferative activity against MCF-7 human breast cancer cells; In active. The class given is functional, cell-based. Summed up: as §1
As for `O=C1CC(c2ccccc2)Oc2c1ccc(O)c2O` (stereo not drawn), the IC50 entry is “Not Active”.
